≈ marks a conversion by molar mass, not a printed value.
Experiments:
[1] = system: Borrelia spielmanii; assay: Antimicrobial activity against Borrelia spielmanii isolate PHap after 72 hrs by colorimetric assay; type: functional; details: Borreliella spielmanii
Outline: (§1)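 Tested in microtiter trays preloaded with lyophilized antibiotics; clinical isolates were low-passage (10 to 20 passages). MIC was read by colorimetric assay after 72 h. MBC was defined as 100% killing in liquid medium at 72 h: aliquots from vials showing no growth were diluted 1:1,000 in BSK and checked for regrowth after 3 weeks of subculture. Values are medians of three independent experiments on separate days.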

[2] = system: Borrelia spielmanii; assay: Antimicrobial activity against Borrelia spielmanii isolate PAnz after 72 hrs by colorimetric assay; type: functional; details: Borreliella spielmanii; outline: as §1
[3] = system: Borrelia spielmanii; assay: Antimicrobial activity against Borrelia spielmanii isolate PMew after 72 hrs by colorimetric assay; type: functional; details: Borreliella spielmanii; outline: as §1
[4] = Antimicrobial activity against Borrelia burgdorferi B31 after 72 hrs by colorimetric assay; type: functional; details: Borreliella burgdorferi; outline: as §1
[5] = system: Borrelia afzelii; assay: Antimicrobial activity against Borrelia afzelii isolate G1039 after 72 hrs by colorimetric assay; type: functional; details: Borreliella afzelii, isolate G1039, 72 h; outline: as §1
[6] = system: Borrelia afzelii; assay: Antimicrobial activity against Borrelia afzelii isolate G600 after 72 hrs by colorimetric assay; type: functional; details: Borreliella afzelii, isolate G600, 72 h; outline: as §1
[7] = Antimicrobial activity against Borrelia spielmanii A14S after 72 hrs by colorimetric assay; type: functional; details: Borreliella spielmanii
Outline: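 Low-passage isolates (10 to 20 passages) grown in BSK medium were tested in microtiter trays precoated with lyophilized antimicrobials. MIC was read colorimetrically after 72 h. Independent experiments were run on three different days, and the MIC reported is the median of the three.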

[8] = system: Borrelia spielmanii; assay: Antimicrobial activity against Borrelia spielmanii isolate TIsar3 after 72 hrs by colorimetric assay; type: functional; details: Borreliella spielmanii, isolate TIsar3, 72 h; outline: as §1
[9] = system: Borrelia garinii; assay: Antimicrobial activity against Borrelia garinii isolate M2094 after 72 hrs by colorimetric assay; type: functional; details: Borreliella garinii, isolate M2094, 72 h; outline: as §1
[10] = system: Borrelia spielmanii; assay: Antimicrobial activity against Borrelia spielmanii isolate PJes after 72 hrs by colorimetric assay; type: functional; details: Borreliella spielmanii; outline: as §1
[11] = system: Borrelia burgdorferi; assay: Antimicrobial activity against Borrelia burgdorferi isolate LW2 after 72 hrs by colorimetric assay; type: functional; details: Borreliella burgdorferi, isolate LW2, 72 h; outline: as §1
[12] = system: Borrelia afzelii; assay: Antimicrobial activity against Borrelia afzelii isolate FEM1 after 72 hrs by colorimetric assay; type: functional; details: Borreliella afzelii, isolate FEM1, 72 h; outline: as §1
[13] = system: Borrelia garinii; assay: Antimicrobial activity against Borrelia garinii isolate PSth after 72 hrs by colorimetric assay; type: functional; details: Borreliella garinii; outline: as §1
[14] = system: Borrelia garinii; assay: Antimicrobial activity against Borrelia garinii isolate G1 after 72 hrs by colorimetric assay; type: functional; details: Borreliella garinii, isolate G1, 72 h; outline: as §1
[15] = system: Borrelia spielmanii; assay: Antimicrobial activity against Borrelia spielmanii isolate PMai after 72 hrs by colorimetric assay; type: functional; details: Borreliella spielmanii; outline: as §1
[16] = system: Borrelia; assay: Antimicrobial activity against Borrelia clinical isolate after 72 hrs by colorimetric assay; type: functional; details: for MIC90: Borrelia, 72 h; outline: as §1
[17] = system: Borrelia spielmanii; assay: Antimicrobial activity against Borrelia spielmanii isolate PSig2 after 72 hrs by colorimetric assay; type: functional; details: Borreliella spielmanii, isolate PSig2, 72 h; outline: as §1
[18] = system: Borrelia spielmanii; assay: Antimicrobial activity against Borrelia spielmanii isolate PC-Eq17 after 72 hrs by colorimetric assay; type: functional; details: Borreliella spielmanii, isolate PC-Eq17, 72 h; outline: as §1
[19] = system: Borrelia spielmanii; assay: Antimicrobial activity against Borrelia spielmanii isolate TIsar2 after 72 hrs by colorimetric assay; type: functional; details: Borreliella spielmanii, isolate TIsar2, 72 h; outline: as §1
[20] = system: Staphylococcus aureus; assay: Antimicrobial activity against Staphylococcus aureus ATCC 29213 after 72 hrs by colorimetric assay; type: functional; details: ATCC 29213, 72 h
Outline: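 Quality-control MIC followed the CLSI method with two changes: BSK medium was used, and the antibiotic-medium preparation was preincubated for 48 h before testing. Tests were run on three different days, and the MIC reported is the median of the three.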

[21] = system: Borrelia spielmanii; assay: Antimicrobial activity against Borrelia spielmanii isolate PC-Eq17 assessed as reduction in bacterial count at 2 ug/ml after 72 hrs; type: functional, Borreliella spielmanii; set-up: scale not given: the % may be the effect or the level left
Outline: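 Time-kill assay: the isolate was exposed to ceftriaxone for up to 120 h. Growth was followed by conventional counts of morphologically intact motile cells and compared with a drug-free growth control. Values are means of two independent experiments run on different days.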

[22] = system: Borrelia spielmanii; assay: Antimicrobial activity against Borrelia spielmanii isolate PC-Eq17 after 120 hrs by colorimetric assay; type: functional; details: Borreliella spielmanii, isolate PC-Eq17, 120 h

CC1(C)S[C@@H]2[C@H](NC(=O)[C@H](N)c3ccc(O)cc3)C(=O)N2[C@H]1C(=O)O [AMOXICILLIN]
MBC [1]: > 16 µg/mL
MIC [1]: 2 µg/mL (≈ 5.47 µM)
MBC [2]: 16 µg/mL (≈ 43.8 µM)
MIC [2]: 0.25 µg/mL (≈ 0.684 µM)
MBC [3]: > 16 µg/mL
MIC [3]: 1 µg/mL (≈ 2.74 µM)
MBC [4]: 16 µg/mL (≈ 43.8 µM)
MIC [4]: 0.5 µg/mL (≈ 1.37 µM)
MBC [5]: 8 µg/mL (≈ 21.9 µM)
MIC [5]: 0.5 µg/mL (≈ 1.37 µM)
MBC [6]: 4 µg/mL (≈ 10.9 µM)
MIC [6]: 1 µg/mL (≈ 2.74 µM)
MBC [7]: 16 µg/mL (≈ 43.8 µM)
MIC [7]: 0.25 µg/mL (≈ 0.684 µM)
MBC [8]: 4 µg/mL (≈ 10.9 µM)
MIC [8]: 2 µg/mL (≈ 5.47 µM)
MBC [9]: 16 µg/mL (≈ 43.8 µM)
MIC [9]: 0.25 µg/mL (≈ 0.684 µM)
MBC [10]: 16 µg/mL (≈ 43.8 µM)
MIC [10]: 0.25 µg/mL (≈ 0.684 µM)
MBC [11]: 4 µg/mL (≈ 10.9 µM)
MIC [11]: 1 µg/mL (≈ 2.74 µM)
MBC [12]: 4 µg/mL (≈ 10.9 µM)
MIC [12]: 4 µg/mL (≈ 10.9 µM)
MBC [13]: 8 µg/mL (≈ 21.9 µM)
MIC [13]: 0.125 µg/mL (≈ 0.342 µM)
MBC [14]: 16 µg/mL (≈ 43.8 µM)
MIC [14]: ≤ 0.125 µg/mL
MBC [15]: 8 µg/mL (≈ 21.9 µM)
MIC [15]: 2 µg/mL (≈ 5.47 µM)
MBC90 [16]: >16 µg/mL
MIC90 [16]: 2 µg/mL (≈ 5.47 µM)
MBC [17]: 16 µg/mL (≈ 43.8 µM)
MIC [17]: 0.5 µg/mL (≈ 1.37 µM)
MBC [18]: > 16 µg/mL
MIC [18]: 0.5 µg/mL (≈ 1.37 µM)
MBC [19]: 16 µg/mL (≈ 43.8 µM)
MIC [19]: ≤ 0.125 µg/mL
MIC [20]: 2 µg/mL (≈ 5.47 µM)

CC[C@H]1OC(=O)[C@H](C)[C@@H](O[C@H]2C[C@@](C)(OC)[C@@H](O)[C@H](C)O2)[C@H](C)[C@@H](O[C@@H]2O[C@H](C)C[C@H](N(C)C)[C@H]2O)[C@](C)(O)C[C@@H](C)C(=O)[C@H](C)[C@@H](O)[C@]1(C)O [ERYTHROMYCIN]
MBC [1]: 2 µg/mL (≈ 2.73 µM)
MIC [1]: 0.0079 µg/mL (≈ 0.0108 µM)
MBC [2]: 2 µg/mL (≈ 2.73 µM)
MIC [2]: 0.0079 µg/mL (≈ 0.0108 µM)
MBC [3]: 2 µg/mL (≈ 2.73 µM)
MIC [3]: 0.0312 µg/mL (≈ 0.0425 µM)
MBC [4]: 4 µg/mL (≈ 5.45 µM)
MIC [4]: 0.0312 µg/mL (≈ 0.0425 µM)
MBC [5]: 2 µg/mL (≈ 2.73 µM)
MIC [5]: 0.0156 µg/mL (≈ 0.0213 µM)
MBC [6]: 2 µg/mL (≈ 2.73 µM)
MIC [6]: 0.0312 µg/mL (≈ 0.0425 µM)
MBC [7]: 2 µg/mL (≈ 2.73 µM)
MIC [7]: 0.0156 µg/mL (≈ 0.0213 µM)
MBC [8]: 2 µg/mL (≈ 2.73 µM)
MIC [8]: 0.0312 µg/mL (≈ 0.0425 µM)
MBC [9]: 4 µg/mL (≈ 5.45 µM)
MIC [9]: 0.0312 µg/mL (≈ 0.0425 µM)
MBC [10]: 1 µg/mL (≈ 1.36 µM)
MIC [10]: 0.0156 µg/mL (≈ 0.0213 µM)
MBC [11]: 4 µg/mL (≈ 5.45 µM)
MIC [11]: 0.0312 µg/mL (≈ 0.0425 µM)
MBC [12]: 2 µg/mL (≈ 2.73 µM)
MIC [12]: 0.0312 µg/mL (≈ 0.0425 µM)
MBC [13]: 4 µg/mL (≈ 5.45 µM)
MIC [13]: 0.0312 µg/mL (≈ 0.0425 µM)
MBC [14]: 4 µg/mL (≈ 5.45 µM)
MIC [14]: 0.0156 µg/mL (≈ 0.0213 µM)
MBC [15]: 1 µg/mL (≈ 1.36 µM)
MIC [15]: 0.0079 µg/mL (≈ 0.0108 µM)
MBC90 [16]: 4 µg/mL (≈ 5.45 µM)
MIC90 [16]: 0.0312 µg/mL (≈ 0.0425 µM)
MBC [17]: 2 µg/mL (≈ 2.73 µM)
MIC [17]: 0.0079 µg/mL (≈ 0.0108 µM)
MBC [18]: 4 µg/mL (≈ 5.45 µM)
MIC [18]: 0.0156 µg/mL (≈ 0.0213 µM)
MBC [19]: 1 µg/mL (≈ 1.36 µM)
MIC [19]: 0.0312 µg/mL (≈ 0.0425 µM)
MIC [20]: 0.25 µg/mL (≈ 0.341 µM)

CO/N=C(\C(=O)N[C@@H]1C(=O)N2C(C(=O)O)=C(CSc3nc(=O)c(O)nn3C)CS[C@H]12)c1csc(N)n1 [CEFTRIAXONE]
MBC [1]: 2 µg/mL (≈ 3.61 µM)
MIC [1]: 0.0625 µg/mL (≈ 0.113 µM)
MBC [2]: 1 µg/mL (≈ 1.8 µM)
MIC [2]: 0.0156 µg/mL (≈ 0.0281 µM)
MBC [3]: 4 µg/mL (≈ 7.21 µM)
MIC [3]: 0.125 µg/mL (≈ 0.225 µM)
MBC [4]: 2 µg/mL (≈ 3.61 µM)
MIC [4]: 0.0312 µg/mL (≈ 0.0563 µM)
MBC [5]: 0.5 µg/mL (≈ 0.902 µM)
MIC [5]: 0.0312 µg/mL (≈ 0.0563 µM)
MBC [6]: 0.5 µg/mL (≈ 0.902 µM)
MIC [6]: 0.0625 µg/mL (≈ 0.113 µM)
MBC [7]: 0.5 µg/mL (≈ 0.902 µM)
MIC [7]: 0.0312 µg/mL (≈ 0.0563 µM)
MBC [8]: 0.5 µg/mL (≈ 0.902 µM)
MIC [8]: 0.0625 µg/mL (≈ 0.113 µM)
MBC [9]: 2 µg/mL (≈ 3.61 µM)
MIC [9]: 0.0312 µg/mL (≈ 0.0563 µM)
MBC [10]: 2 µg/mL (≈ 3.61 µM)
MIC [10]: 0.0312 µg/mL (≈ 0.0563 µM)
MBC [11]: 4 µg/mL (≈ 7.21 µM)
MIC [11]: 0.0312 µg/mL (≈ 0.0563 µM)
Activity [21]: 99.9%
MBC [12]: 2 µg/mL (≈ 3.61 µM)
MIC [12]: 0.0625 µg/mL (≈ 0.113 µM)
MBC [13]: 2 µg/mL (≈ 3.61 µM)
MIC [13]: 0.0312 µg/mL (≈ 0.0563 µM)
MBC [14]: 2 µg/mL (≈ 3.61 µM)
MIC [14]: 0.0312 µg/mL (≈ 0.0563 µM)
MBC [15]: 4 µg/mL (≈ 7.21 µM)
MIC [15]: 0.0625 µg/mL (≈ 0.113 µM)
MBC90 [16]: 4 µg/mL (≈ 7.21 µM)
MIC90 [16]: 0.0625 µg/mL (≈ 0.113 µM)
MBC [17]: 1 µg/mL (≈ 1.8 µM)
MIC [17]: 0.0312 µg/mL (≈ 0.0563 µM)
MBC [18]: 2 µg/mL (≈ 3.61 µM)
MIC [18]: 0.0312 µg/mL (≈ 0.0563 µM)
MBC [19]: 0.5 µg/mL (≈ 0.902 µM)
MIC [19]: 0.0156 µg/mL (≈ 0.0281 µM)
MIC [20]: 4 µg/mL (≈ 7.21 µM)
MBC [22]: 2 µg/mL (≈ 3.61 µM)

From ChEMBL document CHEMBL1629636, “In vitro susceptibility of Borrelia spielmanii to antimicrobial agents commonly used for treatment of Lyme disease” (2009)
